Measurements pooled from the literature.
Lines come from different studies, so protocols differ.

SMILES	tested on	test	test system	setting	measurement	value
Nc1ncncc1-c1cn([C@@H]2O[C@](F)(CO)[C@@H](O)[C@H]2O)cn1	Severe acute respiratory syndrome coronavirus 2	viral replication, inhibitor	A549-ACE2	24 h	IC50	> 100 µM
N.N.[Cl][Pt][Cl]	NALM-6	cell growth or viability, ATP luminescence		10 µM, 72 h	inhibition	97%
Nc1ncc(-c2cn([C@@H]3O[C@](F)(CO)[C@@H](O)[C@H]3O)cn2)cn1	Severe acute respiratory syndrome coronavirus 2	viral replication, inhibitor	A549-ACE2	24 h	IC50	> 100 µM
CCOC(=O)C1=C(CN2CCOCC2)NC(c2nccs2)=NC1c1ccc(F)cc1Br (centres unmarked)	Hepatitis B virus	viral replication, inhibitor, qPCR	HepDES19	72 h	EC50	0.04 µM
COc1cnc(OC)n2nc(NS(=O)(=O)c3c(OCC(F)F)cccc3C(F)(F)F)nc12	L02	cell growth or viability, CCK-8		0.78 µM, 72 h	inhibition	0%
O=c1[nH]c2ccccc2n1C1CCN(CCCC(c2ccc(F)cc2)c2ccc(F)cc2)CC1	Severe acute respiratory syndrome coronavirus 2	viral replication, inhibitor	Caco-2	replicon	IC50	2.14 µM
COc1ncc(-c2cn([C@@H]3O[C@](F)(CO[P@@](=O)(N[C@@H](C)C(=O)OC(C)C)Oc4ccccc4)[C@@H](O)[C@H]3O)cn2)cn1	Severe acute respiratory syndrome coronavirus 2	viral replication, inhibitor	A549-ACE2	24 h	IC50	> 100 µM
COc1ccc(C=NNC(=S)N[N+](=O)[O-])cc1OC	Leishmania tropica	parasite growth	J774.A1	72 h, intracellular, amastigote	IC50	775 µM
CC1=NN(c2ccc(C)c(C)c2)C(=O)/C1=N\Nc1cccc(-c2cccc(C(=O)O)c2)c1O	Severe acute respiratory syndrome coronavirus 2	viral replication, inhibitor	Caco-2	replicon	IC50	3.1 µM
O=[N+]([O-])NC(=S)NN=Cc1ccc(Br)cc1	Leishmania tropica	parasite growth, MTT		72 h, promastigote	IC50	1240 µM
CCOc1nc2cccc(C(=O)O)c2n1Cc1ccc(-c2ccccc2-c2nnn[nH]2)cc1	Severe acute respiratory syndrome coronavirus 2	viral replication, inhibitor	Calu-3	replicon	IC50	1.05 µM
COc1ncncc1-c1cn([C@@H]2O[C@](F)(CO[P@@](=O)(N[C@@H](C)C(=O)OC(C)C)Oc3ccccc3)[C@@H](O)[C@H]2O)cn1	Severe acute respiratory syndrome coronavirus 2	viral replication, inhibitor	A549-ACE2	24 h	IC50	> 100 µM
Cc1c(O)cccc1C(=O)N[C@@H](CSc1ccccc1)[C@H](O)CN1C[C@H]2CCCC[C@H]2C[C@H]1C(=O)NC(C)(C)C	Severe acute respiratory syndrome coronavirus 2	viral replication, inhibitor	Calu-3	replicon	IC50	4.05 µM
Cc1ccc(C=NNC(=S)N[N+](=O)[O-])cc1	Leishmania tropica	parasite growth	J774.A1	72 h, intracellular, amastigote	IC50	331 µM
